Source: PubChem BioAssay (several laboratories)
Hits are enriched below; roughly 5.6% of the tested compounds scored in any of these assays.
NR3A LBD binder = binders of NR3A ligand-binding domain, primary screen, biophysical, differential scanning fluorimetry, uHTS. Glutamate receptor ionotropic, NMDA 3A (GRIN3A) ligand-binding domain. NR3A LBD differential scanning fluorimetry, Tm shift; 0% = protein alone, 100% = glycine-bound protein. Tm shift relative to glycine control, % at 25 µM. 2.5% of 340,000 active;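 active means melting temperature shift of at least 10% of the positive control shift, at one fixed dose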
MPTP block = mitochondrial permeability transition pore inhibitors, primary screen, biochemical, isolated mouse mitochondria, absorbance | Ca2+ swelling absorbance, 30 min | inhibition, % at 10 µM | 1.4% of 360,000 active | AID 602449, 2012;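 active means inhibition of 50% or more, scaled per plate between neutral and stimulator controls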;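 further: 0% = DMSO wells given calcium and 100% = 1 mM EGTA wells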
CHOP inh = inhibitors of CHOP promoter induction, primary screen, cell-based, unfolded protein response, luciferase reporter | 3.8% of 220,000 active | CHO-K1 CHOP-promoter luciferase, tunicamycin-induced, 15-18 h | inhibition, % at 10 µM;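 active means compounds that reduced the stress-induced luciferase reporter signal by more than about 70% of percent inhibition, limit read from the data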;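 further: 0% = tunicamycin plus vehicle and 100% = wells without tunicamycin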
aDG glyco act = activators of alpha-DG glycosylation, primary screen, uHTS, Pro5-aDG cells, AlphaScreen; alpha-DG glycosylation AlphaScreen (IIH6); 0% Pro5, 100% B10-LARGE cell signal; activation, % at 10 µM; 0.22% of 360,000 active;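 active means activation of at least 8% versus controls, or a plate z-score of at least 8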;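 further: Pro5 are CHO cells carrying HIG-tagged alpha-DG that lacks glycosylation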
CHOP UPR activ = activators of apoptotic CHOP UPR arm, primary screen, cell-based, CHO-CHOP luciferase reporter, luminescence, uHTS; activation, % at 10 µM; UPR activation; percent of tunicamycin response over DMSO baseline; 0.34% of 330,000 active; AID 449763, 2010;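 active means at 10 µM dose, activation of 40% or more, normalized to positive control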;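 further: 100% = tunicamycin at 10 µg/mL and 0% = DMSO alone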
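Assay system: CHO-CHOP cells, stable luciferase reporter of PERK-eIF2a-CHOP signalling / Buffer or medium: F12 plus 10% serum / Compound dosing: one dose, 10 µM in 0.5% DMSO / Times: 6 h compound treatment, 37 °C / Technique: luciferase luminescence / Read-out: % reporter activation, DMSO baseline versus tunicamycin full activation / Benchmarks: tunicamycin and DMSO controls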
UPR XBP1 act = activators of adaptive XBP1 UPR arm, primary screen, cell-based, CHO-XBP1 luciferase reporter, luminescence, uHTS; IRE1-XBP1 UPR activation; percent of tunicamycin response, DMSO as zero; activation, % at 20 µM; 0.33% of 330,000 active; AID 463104, 2010;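 active means versus positive control, 20 µM dose yields 30% or more activation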;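 further: 100% = tunicamycin at 10 µg/mL and 0% = DMSO only wells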
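Assay system: IRE1-XBP1 luciferase reporter CHO line. Input: 1000 cells/well. Buffer or medium: F12 with 10% serum. Doses: 20 µM, 1% DMSO. Times: overnight seeding at 37 °C, 6 h compound treatment at 37 °C. Technique: Steady-Glo luciferase glow luminescence, 10 min after reagent addition.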
* hit, by the source's call.

What do the screens show for `COc1cccc(/C=C/C(=O)c2ccc(NS(=O)(=O)c3ccc(C)cc3)cc2)c1`?
NR3A LBD binder: 18.5*; MPTP block: 9.3; CHOP inh: 15.5; aDG glyco act: -0.1; CHOP UPR activ: 2.6; UPR XBP1 act: -5.6

Results for COc1cccc(Nc2nc(N)nc(-c3oc4ccccc4c3C)n2)c1 ?
NR3A LBD binder: 17.0*; MPTP block: 0.9; CHOP inh: 36.6; aDG glyco act: 0.0; CHOP UPR activ: 4.1; UPR XBP1 act: 11.3

Results for Cc1c(-c2cc(Br)ccc2O)nc2cc3c(cc2c1C)OCO3 ?
NR3A LBD binder: -0.7; MPTP block: 1.7; aDG glyco act: 0.0; CHOP UPR activ: -0.8; UPR XBP1 act: 0.4

Results for CCC(=O)n1nc(-c2ccccc2)nc1NCc1ccccc1 ?
NR3A LBD binder: 1.0; MPTP block: -0.5; CHOP inh: 93.3*; aDG glyco act: 0.0; CHOP UPR activ: 1.6; UPR XBP1 act: 4.3

How did COC(=O)c1c(C(=O)OC)c(-c2ccc(Br)cc2)n2c1CS(=O)C2 (stereo not given) do in these assays?
NR3A LBD binder: 1.7; MPTP block: 0.2; aDG glyco act: 0.1; CHOP UPR activ: -0.2; UPR XBP1 act: -5.2

Results for C=CCOC(=O)N1CCN(c2cccc(C(F)(F)F)c2)CC1 ?
NR3A LBD binder: 0.8; MPTP block: 0.2; CHOP inh: 80.7*; aDG glyco act: 0.1; CHOP UPR activ: -2.1; UPR XBP1 act: 2.2

What do the screens show for `CC(C)NC(=O)C1CCCN(S(=O)(=O)c2cccs2)C1` (stereo not given)?
NR3A LBD binder: 10.8*; MPTP block: -4.2; CHOP inh: -31.9; aDG glyco act: -0.1; CHOP UPR activ: -2.4; UPR XBP1 act: -2.7

Results for O=C1C=C(NCc2ccccc2)CCC1 ?
NR3A LBD binder: 1.5; MPTP block: 0.2; CHOP inh: -0.8; aDG glyco act: 0.1; CHOP UPR activ: -0.5; UPR XBP1 act: -1.4

How did CCCCCCN1C[C@H](O)[C@@H](n2cc(C3CC3)nn2)C[C@@H]1c1ccc(OC)cc1 do in these assays?
MPTP block: -2.9; aDG glyco act: -0.1

What do the screens show for `C/C(=N\Nc1nc(-c2ccccc2O)nc2ccccc12)c1ccccc1`?
NR3A LBD binder: 13.4*; MPTP block: 3.0; CHOP inh: 49.2; aDG glyco act: -0.2; CHOP UPR activ: 1.5; UPR XBP1 act: 3.1

Results for CN1CCN(c2nc(-c3ccco3)cc(C(F)(F)F)n2)CC1 ?
NR3A LBD binder: -1.5; MPTP block: 27.6; CHOP inh: 34.6; aDG glyco act: 0.6; CHOP UPR activ: -0.1; UPR XBP1 act: 0.0

Results for O=C(CSc1nc(-c2ccccc2)cc(C(F)(F)F)n1)NCc1cccs1 ?
NR3A LBD binder: -2.6; MPTP block: -1.2; CHOP inh: 82.3*; aDG glyco act: 0.1; CHOP UPR activ: -1.1; UPR XBP1 act: 1.8

What do the screens show for `O=C(Nc1ncc2c(n1)CC(c1ccco1)CC2=O)c1ccccc1` (stereo not given)?
NR3A LBD binder: 0.3; MPTP block: 3.7; CHOP inh: -18.8; aDG glyco act: -0.3; CHOP UPR activ: 1.8; UPR XBP1 act: -2.0

How did O=C(NC1CCCCC1)C(c1cccnc1)N(C(=O)CCl)c1ccc(F)cc1 (stereo not given) do in these assays?
NR3A LBD binder: 2.1; MPTP block: 1.5; CHOP inh: 88.1*; aDG glyco act: -0.3

How did COc1ccc(C=C(C#N)C(=O)c2ccccc2)cc1 do in these assays?
MPTP block: 0.1; aDG glyco act: -0.1

Results for O=C(NCc1cccc(C(F)(F)F)c1)C1CCCN(c2ncccn2)C1 (stereo not given) ?
NR3A LBD binder: 0.7; MPTP block: 1.4; CHOP inh: 3.1; aDG glyco act: 0.1; CHOP UPR activ: 0.2; UPR XBP1 act: -2.1

What do the screens show for `O=S(=O)(Nc1cccc(CCc2ccccn2)c1)c1ccc2ccccc2c1`?
NR3A LBD binder: -19.1; MPTP block: 0.8; CHOP inh: 84.0*; aDG glyco act: 0.0

How did Cc1ccc(S(=O)(=O)N[C@H](C(=O)OCC(=O)NC(=O)C2CCCCC2)C(C)C)cc1 do in these assays?
NR3A LBD binder: 22.9*; MPTP block: -0.4; aDG glyco act: 0.2; CHOP UPR activ: -1.5; UPR XBP1 act: 1.2

How did O=C(Nc1cccnc1)Nc1ccccc1Cl do in these assays?
NR3A LBD binder: 2.0; MPTP block: 1.4; CHOP inh: 17.9; aDG glyco act: -0.1; CHOP UPR activ: 2.5; UPR XBP1 act: 4.3

How did O=C(NNC(=O)c1ccco1)c1csc(N2CCOCC2)n1 do in these assays?
NR3A LBD binder: -0.1; MPTP block: -1.5; aDG glyco act: 0.0; CHOP UPR activ: -0.5; UPR XBP1 act: -1.8

Results for Cc1cccc(NC(=O)CN(C)C(=O)Cc2ccc(-c3ccccc3)cc2)c1C ?
MPTP block: -0.2; aDG glyco act: -0.1

Results for CCNc1sc(C(=O)c2cccs2)c(N)c1-c1nc2ccccc2s1 ?
NR3A LBD binder: 21.2*; MPTP block: 3.1; CHOP inh: 78.2*; aDG glyco act: 5.7; CHOP UPR activ: 0.2; UPR XBP1 act: 9.4

How did NS(=O)(=O)c1ccc(CCNC(=O)c2ccc(NC3=NC4CS(=O)(=O)CC4S3)cc2)cc1 (stereo not given) do in these assays?
NR3A LBD binder: 0.6; MPTP block: 0.3; aDG glyco act: -0.1; CHOP UPR activ: 1.6; UPR XBP1 act: -1.4

Results for COC(=O)CCCCC(=O)C1C(=O)CC(C)(C)C(C(=O)OC)C1=O (stereo not given) ?
NR3A LBD binder: 12.2*; MPTP block: -0.9; CHOP inh: 2.0; aDG glyco act: -0.2; CHOP UPR activ: 0.5; UPR XBP1 act: -1.7

How did CN1CCc2c(sc(NC(=O)c3cc(Cl)sc3Cl)c2C(N)=O)C1 do in these assays?
NR3A LBD binder: -3.8; MPTP block: 36.9; aDG glyco act: 2.0; CHOP UPR activ: 3.2; UPR XBP1 act: 1.1

How did O=C(CN(Cc1ccccc1)C(=O)CNS(=O)(=O)c1ccc(F)cc1)NCc1ccco1 do in these assays?
NR3A LBD binder: -0.7; MPTP block: 0.7; aDG glyco act: -0.1; CHOP UPR activ: -0.4; UPR XBP1 act: -0.4

What do the screens show for `CCCN=CC1=C(O)CC(c2ccccc2)CC1=O` (stereo not given)?
NR3A LBD binder: 391.4*; MPTP block: 0.1; CHOP inh: 6.2; aDG glyco act: 0.0; CHOP UPR activ: -0.8; UPR XBP1 act: -0.1

What do the screens show for `CCOc1cc(/C=N/NC(=O)COc2ccc(C)cc2)ccc1OC(=O)c1cccs1`?
NR3A LBD binder: -3.9; MPTP block: 2.9; CHOP inh: 33.6; aDG glyco act: 0.3; CHOP UPR activ: -0.5; UPR XBP1 act: 0.3
